Among the data in ChEMBL document CHEMBL4513216, “Probing the Open Global Health Chemical Diversity Library for Multistage-Active Starting Points for Next-Generation Antimalarials” (ACS Infect Dis, 2020) are cytotoxicity values, retold here.

A short description of this data set: Toxicity liver stage against HepG2, at 10uM. It is filed as cell-based. On the set-up: test concentration 10 uM, cell line HepG2-A16-CD81EGFP. Conditions: human, HepG2-A16-CD81EGFP cells; read-out: INHIBITION
A digest of the protocol: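 Uninfected HepG2-A16-CD81EGFP cells, 3 × 10^3 per well, 1536-well, plated on prespotted compound at 10 μM final, parasite-free screening media added to match infected plates; puromycin 10 μM positive, DMSO 0.5% negative; run in parallel with 48 h PbLuc assay at 37 °C, 5% CO2; viability by CellTiter-Glo luminescence, normalized to controls.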
`CN1C(=O)CCN(C(=O)C2CC=CC2)c2ccccc21`: the cytotoxicity at 10 µM amounted to 8.96%.

On to `COc1c(C2CCCN2Cc2cn3ccsc3n2)c(C)nn1C` (configuration not stated), for which the cytotoxicity at 10 µM is -51.2%.

With `Cc1ccc(NC2CCN(C(=O)c3cccc4c3ccn4C)CC2)nn1`, the cytotoxicity at 10 µM was -17.3%.

`Cn1cc(C#N)cc1C(=O)NC1(C#N)CCSCC1`: the cytotoxicity at 10 µM is -7.23%.

`COCC(=O)N(C)Cc1nc(N(C)C)ncc1-c1ccncc1`: the cytotoxicity at 10 µM stood at 2.42%. Turning to `COc1cccc2cc(CNC(=O)N3CCC(C(N)=O)CC3)oc12`, the cytotoxicity at 10 µM was -6.13%. As to `CN1C[C@H]2CC[C@@H](CC1=O)N2C(=O)c1cc2ccccc2[nH]c1=O`, the cytotoxicity at 10 µM is -7.66%. For `O=C(CCNC(=O)c1ccoc1)Nc1ccc(F)cc1F` the value was -6.44%; for `CCc1n[nH]c(C2CN(C(=O)c3ccc4c(c3)CCCC4)CCO2)n1` (configuration not stated), -16.1%; for `Cc1nc(C)c(CN2CCC(N(C)Cc3noc(C4CC4)n3)C2)s1` (configuration not stated), -20%. Regarding `CCN(CC(=O)Nc1cc(Cl)ccc1C)C(=O)c1ccncc1`, the cytotoxicity at 10 µM was -1.73%. `CNc1cc(C)nc(N2C[C@H](NC(=O)C3CCOCC3)[C@@H](C3CC3)C2)n1`: the cytotoxicity at 10 µM amounted to 4.41%. Regarding `O=C([C@H]1C[C@H]2OCC[C@H]2N(Cc2ccncc2)C1)N1CCCCO1`, the cytotoxicity at 10 µM was -9.01%. As for `CN(CCc1cn[nH]c1)C(=O)C(c1ccc(F)cc1)N(C)C` (configuration not stated), the cytotoxicity at 10 µM is -19.5%.

For the compound `CC(=O)N1CCC2(CC1)CC(Oc1ccccc1)CO2` (configuration not stated), the cytotoxicity at 10 µM is -8.77%. On to `COc1ccc(C(=O)NC2CCN(c3ncccn3)CC2)cc1F`, for which the cytotoxicity at 10 µM is -17.8%.

`COCCN(C)C(C)Cc1ccccc1OC` (configuration not stated): the cytotoxicity at 10 µM was -5.34%. `O=C(Nc1cc(F)ccc1OCC1CCCO1)N1CCCC1` (configuration not stated): the cytotoxicity at 10 µM was -6.49%. Consider `Cc1noc(C)c1-c1nc(C2CCCN(C(=O)C(C)C)C2)ccc1CO` (configuration not stated), for which the cytotoxicity at 10 µM came out at 0.983%.

With `Cc1ccc(-c2nc(CN3CCn4c(C)nnc4C3)cs2)o1`, the cytotoxicity at 10 µM was -19.2%. For `CN(Cc1ccc2nonc2c1)C(=O)CCc1cc2n(n1)CCCNC2` the value was -9.46%. On to `COCCn1c2c(ccc1=O)CCN(C(=O)Cc1ccsc1)CC2`, for which the cytotoxicity at 10 µM was 2.22%. As for `O=C(C1CCOCC1)N1CCCC1c1cncc(CN2CCCC2)n1` (configuration not stated), the cytotoxicity at 10 µM is -0.802%. Turning to `Cc1nc(NC2CCCC2)cc(C2CCN2c2ncccn2)n1` (configuration not stated), the cytotoxicity at 10 µM is -0.943%. Regarding `CN(C)c1ccc(C(=O)N2C[C@@H](CN3CCCCC3)[C@@H](CO)C2)cc1`, the cytotoxicity at 10 µM is -1.72%. With `Cc1cc(-c2cnc(C)nc2CN(C)C(=O)c2cc(C3CC3)on2)on1`, the cytotoxicity at 10 µM is -20%. For `O=C(CCc1ccsc1)N(Cc1ccccn1)C1CC1` the value was -4.87%; for `CC(C)OC(=O)N1CCC(Nc2ncc(Br)cn2)CC1`, -0.951%; for `c1ccc(-c2nnc3sc(CCN4CCCCCC4)nn23)cc1`, 1.11%. Take `c1ccc2c(NC3CCc4ncnn4C3)ncnc2c1` (configuration not stated): the cytotoxicity at 10 µM was 7.21%.

For the compound `Cn1cc(I)c(C(=O)NC2CCCC2)n1`, the cytotoxicity at 10 µM was 5.53%. The same measure for `Cc1nnc(CN2CCN(C)C3(CCC(=O)N(CCO)CC3)C2)s1` (configuration not stated): -14.9%. On to `CCOC[C@@]12CCC[C@@H]1CN(C(=O)c1ccc(OC)cc1)C2`, for which the cytotoxicity at 10 µM is -108%. `CC(NC(=O)Cn1cccn1)c1ccc2c(c1)OCCO2` (configuration not stated): the cytotoxicity at 10 µM is -2.23%.

Regarding `NC(=O)N1CCC2(CCN(Cc3ccccn3)C2=O)C1` (configuration not stated), the cytotoxicity at 10 µM amounted to 3.39%. Consider `CCS(=O)(=O)N1CC(=O)N(CCOc2ccccc2)CC(O)C1` (configuration not stated), for which the cytotoxicity at 10 µM is -0.739%. The same measure for `CNC(=O)NC(=O)C(C)N1CCCc2cc(OC)ccc2C1` (configuration not stated): 9.77%; for `CC(=O)NCCCOc1c(C)cccc1Cl`: 0.238%; for `CC(C)NC(=O)c1ccn(COc2c(Cl)cccc2Cl)n1`: 7.44%. For `N#Cc1ccccc1NC(=O)c1ccc2c(c1)OCO2` the value was -10.4%; for `CN1CC2(CCCCN2C(=O)c2ccsc2)CC1=O` (configuration not stated), 2.73%; for `CCCc1noc(CCC(=O)Nc2cc(C(F)(F)F)c[nH]c2=O)n1`, -7.21%.

`Cc1nc(N2CCOCC2)nc2c1CN(CC(=O)N(C)C)CC2`: the cytotoxicity at 10 µM is -101%. With `O=C(Cc1ccc2c(c1)OCC2)Nc1nc(C(F)(F)F)n[nH]1`, the cytotoxicity at 10 µM came to 2.98%. Regarding `CCN(c1ccc(C(=O)N2CCCC2)cc1)S(=O)(=O)CC`, the cytotoxicity at 10 µM is -9.75%. Take `Cc1nc(CN2CCCC(NCCOc3cccc(C#N)c3)C2)no1` (configuration not stated): the cytotoxicity at 10 µM is -8.36%. Take `Cc1cc(CN2CCCC2)cc(Oc2nc(C)cnc2C)c1`: the cytotoxicity at 10 µM is -2.54%. Take `Cc1cnn(CC2CCCCN2C(=O)Cc2c(C)noc2Cl)c1` (configuration not stated): the cytotoxicity at 10 µM is -5.43%. Take `Cn1cnc(S(=O)(=O)N2CC3(CCN(c4ccccc4)C3)C2)c1`: the cytotoxicity at 10 µM was -91.7%. As for `CC(=O)c1cc2c(=O)[nH]c(=O)n(C)c2nc1C`, the cytotoxicity at 10 µM was -2.89%. Consider `Cc1ccc(CC(NC(=O)CCS(C)(=O)=O)c2ccccn2)cc1` (configuration not stated), for which the cytotoxicity at 10 µM is -11%. Consider `Cc1nc(C2CCCNC2)cc(N(C)CCc2cn[nH]c2)n1` (configuration not stated), for which the cytotoxicity at 10 µM is -9.91%.

`CC(C)NS(=O)(=O)c1ccccc1CNCc1cccc(O)c1`: the cytotoxicity at 10 µM was -7.19%. On to `CN(C)CC(=O)N1Cc2cc(-c3cc[nH]n3)ccc2C1c1cnco1` (configuration not stated), for which the cytotoxicity at 10 µM was 21.4%.

On to `Cc1cccc(CN2C[C@@H](CN3CCCN(C)CC3)[C@@H](CO)C2)n1`, for which the cytotoxicity at 10 µM was -7.57%. As for `Cc1cccnc1NC(=O)NC(CCO)C(C)(C)C` (configuration not stated), the cytotoxicity at 10 µM worked out at 2.3%.

In the case of `CCCNc1c(NC(=O)NCCCOC)c(=O)oc2ccccc12`, the cytotoxicity at 10 µM was -4.52%. For `CC1CCCN1Cc1cccc(C(=O)Nc2ccc3[nH]c(=O)oc3c2)c1` (configuration not stated) the value was -13.4%; for `Cc1cc(CN2CCN(C(=O)c3ccc(=O)n(C)c3)CC2)no1`, -8.07%. Turning to `Cn1cnc2c1CCN(Cc1cccc(C(N)=O)c1)C2`, the cytotoxicity at 10 µM was -16.8%. Turning to `O=C(CN1CCc2cncnc2C1)Nc1ccc(Cl)cn1`, the cytotoxicity at 10 µM was -3.24%. Take `CSCCC(C)(O)CNS(=O)(=O)Cc1cccc(C)c1` (configuration not stated): the cytotoxicity at 10 µM turned out to be 1.09%. For `CSCC[C@@H](CO)NC(=O)c1sc(-c2ccccc2Cl)nc1C` the value was 14.3%. With `Cc1cc(C)c(CNC(=O)NCc2ccc3c(c2)OCCO3)c(=O)[nH]1`, the cytotoxicity at 10 µM is -11.6%. In the case of `CC(=O)c1ccc(NCc2cc3n(n2)CCCN(S(C)(=O)=O)C3)nc1`, the cytotoxicity at 10 µM worked out at 1.02%. The same measure for `CCN(C)C[C@@H]1CN(S(=O)(=O)c2cccc(C#N)c2)C[C@@H]1CO`: 5.45%; for `Cc1ccc(C(=O)N2CCCCC2CNC(N)=O)s1` (configuration not stated): -0.519%. For `O=C(NC1CCC1)C1CCC2(CN(C(=O)c3ccno3)C2)O1` (configuration not stated), the cytotoxicity at 10 µM is -134%.

As for `COc1ccc(OCC2CCCN(Cc3ccncc3)C2)cc1` (configuration not stated), the cytotoxicity at 10 µM was -8.44%. As for `CN(C)S(=O)(=O)N1CCC(Cn2cccn2)CC1`, the cytotoxicity at 10 µM is -10.9%.

Take `CN(CCc1ccncc1)C(=O)C1CSCN1C(=O)C(C)(C)C` (configuration not stated): the cytotoxicity at 10 µM was -8.2%. For `Cc1cc(C(=O)N2CCc3nnc(N)cc3C2)c(C)n1-c1ccccc1` the value was 0.591%.
